This assay deals with T1, EDC3 (Homo sapiens, UniProt Q96F86).
T1 sequence (Q96F86 1-508): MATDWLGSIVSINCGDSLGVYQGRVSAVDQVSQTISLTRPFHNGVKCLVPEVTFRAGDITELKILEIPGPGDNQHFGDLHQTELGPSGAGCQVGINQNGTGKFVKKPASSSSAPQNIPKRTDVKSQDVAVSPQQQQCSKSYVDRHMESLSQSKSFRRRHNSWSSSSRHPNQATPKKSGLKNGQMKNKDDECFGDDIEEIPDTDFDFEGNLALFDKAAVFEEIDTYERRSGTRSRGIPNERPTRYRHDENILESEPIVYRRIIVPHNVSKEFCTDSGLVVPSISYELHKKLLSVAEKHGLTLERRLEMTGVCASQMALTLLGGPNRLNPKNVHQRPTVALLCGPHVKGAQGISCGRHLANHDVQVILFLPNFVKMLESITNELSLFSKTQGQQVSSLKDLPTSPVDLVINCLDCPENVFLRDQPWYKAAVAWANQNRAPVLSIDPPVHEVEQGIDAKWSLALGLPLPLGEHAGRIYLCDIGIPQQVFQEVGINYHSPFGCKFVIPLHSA
Briefly: competitive gel-based ABPP in situ. Type of assay: cell-based. The method in brief: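 Recombinant EDC3-expressing HEK293T cells pretreated with test compound (0.1–100 µM, 2 h); lysed, and soluble proteomes labelled with HHS-465 Tyr/Lys-reactive sulfonyl-triazole probe (100 µM, 1 h, RT). CuAAC to rhodamine-azide, SDS-PAGE and in-gel fluorescence scanning. IC50 estimated from dose-dependent loss of EDC3 probe labelling; mean ± SEM, n = 3 biologically independent replicates.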

Consider `COc1ccc(S(=O)(=O)n2cc(CS(C)(=O)=O)nn2)cc1` [AHL-030], for which the IC50 (usually the concentration needed to halve the response being measured) was roughly 6 µM.

The values are drawn from paper PMC10392812 (Journal of the American Chemical Society, 2023).
